Results reported in publication PMC6643050 (Lipids, 2018).
Several values for one entry are separate records, joined by “and”; a condition that tells them apart may be missing. Equal entries are not always repeated.

How the values were obtained:
[1] = molecular target: T1, Δ^1–28 L-PGDS (Homo sapiens, UniProt P41222); test: Determination of fluorescent probe binding affinity
T1 sequence (P41222 29-190): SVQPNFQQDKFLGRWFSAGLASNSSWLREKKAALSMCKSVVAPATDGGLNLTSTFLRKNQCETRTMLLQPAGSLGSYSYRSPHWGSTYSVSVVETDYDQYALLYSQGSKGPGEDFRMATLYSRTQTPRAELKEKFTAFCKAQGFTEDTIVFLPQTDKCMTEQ

[2] = molecular target: T1, Δ^1–28 L-PGDS; test: Fluorescence displacement binding assay; settings: for Binding to Δ^1–28 L-PGDS, DAUDA displacement: DAUDA probe
[3] = molecular target: T1, Δ^1–28 L-PGDS; test: Intrinsic tryptophan fluorescence quenching assay; format: binding; settings: compound 20 μM, L-PGDS 1.5 μM, pH 8.0; mean ± SE
Procedure, shortened: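 Recombinant human Δ1–28 L-PGDS, delipidated on hydroxypropyl-beaded dextran (1 h, 37 °C), used at 1.5 μM in 5 mM Tris–HCl pH 8.0. Test compound (2 mM DMSO stock) added at 20 μM final; equilibrated 30 min at 25 °C. Tryptophan fluorescence read at ex/em 282/340 nm and corrected for nonspecific effects with N-acetyl-L-tryptophanamide (1.5 μM). Reported relative to vehicle; ≥3 independent assays.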

[4] = molecular target: L-PGDS; settings: known high-affinity L-PGDS ligand; ref Breustedt et al., 2006; cited from earlier work
[5] = DAUDA (500 nM) displacement, L-PGDS 3 μM, pH 7.6, 25 °C, mean ± SE
[6] = Ki, DAUDA (500 nM) displacement, L-PGDS 3 μM, pH 7.6, 25 °C, mean ± SE

Compound | Quenching (%), fluorescence reduction relative to vehicle-treated Δ^1–28 L-PGDS [3] [%] | Ki [2, 6] | other results
CCCCCCC(CCCCCCCCCCC(=O)O)N(C)c1ccc([N+](=O)[O-])c2nonc12 (centres unmarked) [NBD-stearate, 12-N-methyl-(7-nitrobenz-2-oxa-1,3-diazo)aminostearic acid] | – | – | Binding of fluorescent probe ([1]; L-PGDS 1 μM titrated with probe): did not exhibit appreciable binding
O=S(=O)(O)c1cccc2cccc(Nc3ccccc3)c12 [ANS, 1-anilinonaphthalene-8-sulfonic acid] | – | – | Kd [1]: 3.4 ± 0.8 µM
prostaglandin E2-glyceryl ester [PGE2-GE] | 15.1 ± 1.7 | – | Ki [2, 5]: 11.2 ± 1.2 µM
CC1=C(/C=C/C(C)=C/C=C/C(C)=C/C(=O)O)C(C)(C)CCC1 [all-trans retinoic acid] | 71.1 ± 1.4 | – | Kd [4]: 0.29 µM
CCCCC/C=C\C/C=C\C/C=C\C/C=C\CCCC(=O)NCCO [AEA, N-arachidonoylethanolamine] | 3.1 ± 3.3 | > 200 µM | Affinity for Δ^1–28 L-PGDS, ANS displacement ([2]; ANS probe (500 nM)): lack of affinity; Binding to Δ^1–28 L-PGDS, DAUDA displacement [2]: did not bind
CCCCC[C@H](O)/C=C/[C@H]1[C@H](O)CC(=O)[C@@H]1C/C=C\CCCC(=O)O [PGE2, prostaglandin E2] | 6.5 ± 1.5 | 128 ± 16 µM | –
11-hydroxy-Δ^9-tetrahydrocannabinol [11-OH-THC] | 9.7 ± 1.3 | – | Ki [2, 5]: 61 ± 14 µM; Ki ([2]; DAUDA displacement): 61 ± 14 µM
C=C(C)[C@@H]1CCC(C)=C[C@H]1c1c(O)cc(CCCCC)cc1O [CBD, cannabidiol] | 7.2 ± 2.1 | 77.9 ± 3.9 µM | –
O=C(O)C1[C@H](c2ccccc2)C(C(=O)Oc2cccc3ccccc23)[C@H]1c1ccccc1 (some centres unmarked) [SBFI-26] | 33.3 ± 2.2 | – | Ki [2, 5]: 3 ± 0.5 µM
CCCCC[C@H](O)/C=C/[C@@H]1[C@@H](C/C=C\CCCC(=O)NCCO)[C@@H](O)C[C@H]1O [Prostamide F2α] | 0.1 ± 2.6 | – | Ki [2, 5]: > 200 µM; Binding to Δ^1–28 L-PGDS, DAUDA displacement [2]: not found to bind with any appreciable affinity
CCCCCCCC/C=C\CCCCCCCC(=O)O [OLA, oleic acid] | 15.1 ± 3.7 | 1.8 ± 0.9 µM | –
CCCCCCCC/C=C\CCCCCCCC(N)=O [Oleamide] | 3.6 ± 2.0 | > 200 µM | –
CCCCCc1cc(O)c2c(c1)OC(C)(C)[C@@H]1CCC(C)=C[C@@H]21 [THC, Δ^9-tetrahydrocannabinol] | 14.0 ± 2.2 | – | Ki [2, 5]: 175 ± 26 µM
CCCCCCC(C)(C)c1cc(O)c2c(c1)OC(C)(C)[C@@H]1CC=C(C(=O)O)C[C@@H]21 [AJA, ajulemic acid] | 21.9 ± 2.9 | 2.2 µM and 2.3 µM | –
CCCCCCCC/C=C\CCCCCCCC(=O)NCCO [OEA, oleoylethanolamide] | −0.9 ± 2.1 | > 200 µM | Binding to Δ^1–28 L-PGDS, DAUDA displacement [2]: did not display any appreciable binding
CCCCC/C=C\C/C=C\C/C=C\C/C=C\CCCC(=O)OC(CO)CO [2-AG, 2-arachidonoylglycerol] | −0.8 ± 3.0 | > 200 µM | Binding to Δ^1–28 L-PGDS, DAUDA displacement [2]: did not bind
CCCCCc1cc(O)c2c(c1)OC(C)(C)[C@@H]1CCC(C(=O)O)=C[C@@H]21 [THC-COOH, 11-nor-9-carboxy-Δ^9-tetrahydrocannabinol] | 15.6 ± 1.3 | – | Ki [2, 5]: 7.8 ± 1.7 µM; Ki ([2]; DAUDA displacement): 7.8 ± 1.7 µM
CCCCCCCCCCCCCCCC(=O)NCCO [PEA, palmitoylethanolamide] | 1.3 ± 4.7 | > 200 µM | Binding to Δ^1–28 L-PGDS, DAUDA displacement [2]: did not display any appreciable binding
CN(C)c1cccc2c(S(=O)(=O)NCCCCCCCCCCC(=O)O)cccc12 [DAUDA, 11-(dansylamino)undecanoic acid] | – | – | Kd [1]: 0.96 ± 0.08 µM
CCCCCC/C=C\CCCCCCCC(=O)O [PLA, palmitoleic acid] | 11.9 ± 2.3 | 3.7 ± 0.5 µM | –
CCCCC[C@H](O)/C=C/[C@@H]1[C@@H](C/C=C\CCCC(=O)O)[C@@H](O)C[C@H]1O [PGF2α, prostaglandin F2α] | 2.7 ± 1.7 | 81 ± 9 µM | –
